Assay results from different studies.
Lines come from different studies, so protocols differ.
Target: MAP kinase-interacting serine/threonine-protein kinase 1 (MKNK1, Homo sapiens, UniProt Q9BUB5)

Structure (SMILES) | test | conditions | quantity | result
COc1ccc2oc(-c3ccc4nc(N)oc4c3)c/c(=N\c3ccccc3NC(=O)CCN)c2c1 | binding | 1 µM | remaining binding | 107%
CN1CCN(C(=O)c2ccc(NC(=O)Nc3ccc(N(C)c4ccnc(Nc5ccc(CS(C)(=O)=O)cc5)n4)cc3)cc2)CC1 | binding, competition with immobilised ligand | 1 µM | remaining binding | 65%
N#Cc1ccc(NC(=O)Nc2ccccc2)cc1 | cell-free assay, competition with immobilised ligand | 25 µM | remaining binding | 75%
CCCCC(=O)Nc1ccc(-c2ccc3ncn(CCC)c(=O)c3c2)cn1 | binding, competition with immobilised ligand | 0.5 µM | remaining binding | 100%
CO[C@@H]1[C@H](N(C)C(=O)c2ccccc2)C[C@H]2O[C@]1(C)n1c3ccccc3c3c4c(c5c6ccccc6n2c5c31)C(=O)NC4 | enzyme activity, inhibitor | 1 µM | inhibition | 20%
Cc1ccc(NC(=O)c2ccnc(C(F)(F)F)c2)cc1-c1cc(OCCO)nc(N2CCOCC2)c1 | binding, competition with immobilised ligand | 1 µM | remaining binding | 85%
C#Cc1cc(-c2cc(Nc3nc(N[C@@H](C)c4ccc(F)cn4)ncc3Cl)n[nH]2)ccc1C=O | enzyme activity, inhibitor | 0.2 µM | inhibition | 9.43%
CC#CC(=O)N1CCC[C@H]1c1nc(-c2ccc(C(=O)Nc3ccccn3)cc2)c2c(N)nccn12 | enzyme activity, inhibitor | 1 µM | inhibition | 0%
CC(C)S(=O)(=O)c1ccc2nccc(Nc3ccc4sc(C5CCCC5)nc4c3)c2c1 | enzyme activity, inhibitor | 1 µM | activity vs control | 106%
C#Cc1cnc(Nc2ccnc(CO)c2)nc1Nc1ccccc1S(C)(=O)=NC#N (centres unmarked) | cell-free assay | 1 µM | remaining signal | 100%
C1=C/COCc2cc(ccc2OCCN2CCCC2)Nc2nccc(n2)-c2cccc(c2)COC/1 | binding | 0.1 µM | remaining binding | 78%
